From PubChem BioAssay
PRMT1 inh: PRMT1 methyltransferase inhibitors, primary screen, biochemical, fluorescence polarization; Protein arginine N-methyltransferase 1 (Homo sapiens), Q99873; recombinant PRMT1, activity-based probe fluorescence polarization; inhibition, % at 2.79 µM; 1.3% of 370,000 active;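 active = inhibition above about 21% made by adding two undisclosed values, limit read from the data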
TCR CD3 inh: inhibitors of human TCR-CD3 interaction, primary screen, biochemical, fluorescence, TAMRA-labeled TCR probe | 0.37% of 360,000 active | inhibition, % at 9.4 µM | T-cell receptor (TCR); in the data active = inhibition above about 19%;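 note: recombinant mutant TCR 2C K166C tagged with TAMRA read by polarization; 0% = receptor in buffer alone and 100% = receptor with positive control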
PAD4 inh: human PAD4 inhibitors, primary screen, biochemical, fluorescence polarization, 1536-well format; Protein-arginine deiminase type-4 (Homo sapiens), Q9UM07; recombinant PAD4, RCA probe fluorescence polarization; inhibition, % at 6.36 µM; 0.41% of 330,000 active;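 active = percent inhibition above a cutoff equal to the mean of all tested compounds plus 3 SD, cut at about 15% in these data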;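 note: 0% = PAD4 with RCA probe and DMSO and 100% = probe without PAD4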
HTRA1 inhibitor: HTRA1 serine protease inhibitors, primary screen, biochemical, fluorescence polarization, HTS; Q92743; recombinant HTRA1, FP-rhodamine activity-based probe; inhibition, % at 5.96 µM; 0.5% of 340,000 active; AID 504803, 2011; in the data active = inhibition above about 36%;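 note: 0% = enzyme with DMSO and 100% = wells lacking enzyme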
mABHD4 FP: ABHD4 inhibitors, primary screen, biochemical, fluorescence polarization, mouse | purified mABHD4, FP-Rh probe fluorescence polarization | inhibition, % at 8.92 µM | 0.54% of 370,000 active;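 active = inhibition exceeding the mean over every tested compound plus 3 SD, cut at about 30% in these data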;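 note: 0% = plate median of compound wells and 100% = S159A mutant with DMSO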
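system = mouse ABHD4 enzyme, wild type | medium = HEPES pH 7.0, NaCl, Pluronic buffer | also added = FP-Rh probe | incubation = Enzyme–compound pre-incubation 45 min, then probe 60 min, both 25 °C | technique = fluorescence polarization, excitation 525 nm, emission 598 nm, BODIPY TMR filters | controls = S159A mutant high control, sample median low control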
SIAE inh: human SIAE inhibitors, primary screen, biochemical, fluorescence polarization, FP-Rh probe, 1536-well HTS; 0.69% of 370,000 active; AID 1053197, 2014; inhibition, % at 9.66 µM; Sialate O-acetylesterase (Homo sapiens), Q9HAT2; SIAE FP-Rh probe binding;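 active = inhibition above a cutoff: mean of compounds within the control limits plus 3 SD of those, cut at about 17% in these data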;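 note: 0% = plate median of compound wells and 100% = probe without SIAE protein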
Target sequence (Q9HAT2 whole entry, looked up): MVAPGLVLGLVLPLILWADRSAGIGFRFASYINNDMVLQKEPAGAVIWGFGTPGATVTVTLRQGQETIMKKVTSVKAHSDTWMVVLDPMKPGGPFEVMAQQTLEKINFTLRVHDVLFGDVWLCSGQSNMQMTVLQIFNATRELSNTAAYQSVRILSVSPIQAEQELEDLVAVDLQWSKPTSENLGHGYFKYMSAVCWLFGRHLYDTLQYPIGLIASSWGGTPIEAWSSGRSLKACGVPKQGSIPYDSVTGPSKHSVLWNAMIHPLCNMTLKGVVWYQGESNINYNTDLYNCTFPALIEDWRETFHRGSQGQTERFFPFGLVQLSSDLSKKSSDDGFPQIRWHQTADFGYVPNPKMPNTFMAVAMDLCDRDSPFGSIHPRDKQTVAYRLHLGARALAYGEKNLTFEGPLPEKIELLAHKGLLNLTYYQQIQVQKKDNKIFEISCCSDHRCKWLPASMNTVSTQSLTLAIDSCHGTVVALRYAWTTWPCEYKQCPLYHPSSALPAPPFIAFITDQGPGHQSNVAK
SIAE inh conf: human SIAE inhibitors, retest, confirmation, biochemical, fluorescence polarization, FP-Rh probe, triplicate | shares compounds with SIAE inh | SIAE FP-Rh activity-based probe | inhibition, % at 9.66 µM | 13% of 2,300 active;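 active = mean inhibition of the replicates above the hit cutoff set in the primary screen, cut at about 17% in these data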;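 note: 0% = SIAE with DMSO and probe and 100% = probe without SIAE; inhibitors lower polarization as more probe stays unbound to SIAE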
* hit, by the source's call; nt = no result given. Hits are enriched below; roughly 2.9% of the tested compounds scored in any of these assays.

SMILES | PRMT1 inh | TCR CD3 inh | PAD4 inh | HTRA1 inhibitor | mABHD4 FP | SIAE inh | SIAE inh conf
COc1cc(/C=C/C(=O)OC[C@H]2O[C@H](OC3(CO)OC(CO)C(O)C3O)[C@H](O)[C@@H](O)[C@@H]2O)ccc1O (some centres undefined) | -3 | 1 | 0 | -9 | 4 | 5 | nt
Oc1ccccc1C=NN=C1c2ccccc2-c2ccccc21 | 3 | -2 | nt | -7 | -3 | -12 | nt
COc1cc(C2CC=C(C(=O)O)C(c3ccccc3F)N2S(=O)(=O)c2ccc(C)cc2)cc(OC)c1OC (centres undefined) | -3 | nt | nt | nt | 3 | -5 | nt
CCn1nnnc1NCc1ccc(SC)cc1 | -5 | -1 | nt | 8 | 6 | 17* | 8
Cc1ccsc1S(=O)(=O)n1c(CN2CCOCC2)nc2ccccc21 | 4 | nt | nt | nt | 4 | 6 | nt
CC1=CC(C)(C)NC(=S)N1c1ccccc1C | 6 | -1 | 1 | 0 | 5 | 0 | nt
O=C([C@@H]1C[C@H]1c1ccccc1)N1CCC(Oc2cccnc2)CC1 | -11 | nt | nt | nt | 2 | 6 | nt
O=C(NCCc1c[nH]c2ccccc12)OCc1cn(-c2cccc(C(F)(F)F)c2)nn1 | -2 | nt | nt | nt | -7 | -2 | nt
CCOc1ccc(/C=N/NC(=O)c2cc3c(OC)cccc3[nH]2)cc1 | 0 | 2 | 2 | -4 | 0 | -9 | nt
Cc1ccccc1N1CCN(S(=O)(=O)Cc2ccccc2)CC1 | nt | nt | -1 | -11 | nt | nt | nt
CC(C)(C)N1C(=O)c2ccccc2NC(=O)N1Cc1ccccc1 | -1 | 4 | 3 | -2 | -3 | -3 | nt
CCCCNC(=O)C1CCCN1C(=O)Nc1ccc(Cl)cc1 (centres undefined) | -3 | nt | nt | nt | 1 | 7 | nt
COc1cc(/C=N/NC(=S)NC2CC3CC2C2C=CCC32)ccc1O (centres undefined) | -3 | 5 | 5 | -4 | 10 | 23* | 15
CCc1nnc(NC(=O)CCn2cnc3ccccc3c2=O)s1 | -1 | 2 | -1 | nt | -7 | 22* | 1
CC1=CC(C)(C)Nc2ccc(OC(=O)CN3C(=O)c4cccc5cccc(c45)C3=O)cc21 | 11 | 2 | -12 | 24 | 13 | 19* | 1
C=CCOc1cccc(C2C(C(=O)c3ccco3)=C(O)C(=O)N2Cc2cccnc2)c1 (centres undefined) | -2 | 9 | -4 | 6 | -5 | 4 | nt
COc1ccc(-c2csc(CCN3N=C(C)CC3=O)n2)cc1 | 4 | 4 | -17 | -14 | 2 | 38* | 6
Cc1ccc2c(c1)C1CS(=O)(=O)N(Cc3ccc(F)cc3)CN1C2 (centres undefined) | 2 | nt | nt | nt | -5 | -5 | nt
O=S(=O)(NC1CCCc2ccccc21)c1cnc[nH]1 (centres undefined) | 2 | -2 | -3 | 3 | -3 | 26* | -3
COC(=O)[C@]12C[C@H](CC(=O)N3CCC(c4ccccc4)CC3)C(=O)N(CCC3=CCCCC3)C1=C[C@H](C1CCCC1)O[C@@H]2C | 0 | nt | nt | nt | 8 | 2 | nt
Cc1cc([N+](=O)[O-])nn1Cc1ccc(C(=O)N/N=C/c2ccc(O)cc2O)cc1 | 0 | 10 | -11 | 11 | 12 | 19* | 5
C(#CC1=CCCCC1)CNCc1ccccc1 | 2 | nt | nt | nt | 7 | 5 | nt
Cc1cccc(S(=O)(=O)Nc2ccc(C)c3c2OC(C)(C)C3)c1 | -1 | -3 | 1 | -8 | -10 | 24* | -7
CCOc1ccc(S(=O)(=O)n2cc(-c3ccc(F)cc3)c(N)n2)cc1 | -1 | 9 | -5 | -11 | -10 | 2 | nt
O=C(NCCCN1CCOCC1)c1sc2cc(Cl)ccc2c1Cl | -3 | 2 | 0 | 3 | 0 | 21* | 2
SMILES | PRMT1 inh | TCR CD3 inh | PAD4 inh | HTRA1 inhibitor | mABHD4 FP | SIAE inh | SIAE inh conf
CCN1CCN(S(=O)(=O)c2ccc(Cl)c(C(=O)N(C)CCOc3ccc(Cl)cc3)c2)CC1 | -6 | -1 | 2 | -3 | -1 | 20* | 1
C/C(=N\NC(=O)c1ccc(C)cc1C)c1ccc2c(c1)OCO2 | 1 | -1 | 3 | -3 | 9 | -2 | nt
O=C(NNC(=O)c1ccccc1OCc1ccccc1)c1ccccc1F | 0 | 4 | -1 | -2 | 8 | 3 | nt
COCc1[nH]nc2c1C(c1cccc(C(F)(F)F)c1)N(c1ccc(OC)cc1)C2=O (centres undefined) | -1 | 7 | nt | nt | -1 | 1 | nt
CC(C)N1CCCCC(NC(=O)c2ccc(F)cc2)C1=O (centres undefined) | -3 | nt | nt | nt | -4 | 9 | nt
COc1cc(NC(=O)C2CCCN(S(=O)(=O)c3cccc4cccnc34)C2)cc(OC)c1 (centres undefined) | 0 | nt | nt | nt | -5 | -6 | nt
CCCC(=O)N1CCC(O)(c2cccc(F)c2)CC1 | -3 | -2 | -2 | 2 | -4 | 49* | 0
COc1ccc2[nH]c(O)c(N=NC(=O)Cc3cccs3)c2c1 | 1 | 12 | -3 | 9 | 20 | 18* | 11
O=C(CSc1nnc(-c2ccc(Cl)cc2)n1C1CCCCC1)NN=Cc1c(O)ccc2ccccc12 | 2 | nt | nt | nt | 22 | -6 | nt
CCC(Oc1ccccc1)C(=O)Nc1ccccc1OC (centres undefined) | 0 | -2 | -8 | 10 | -2 | -8 | nt
Nc1nc(SCC(=O)Nc2cccc([N+](=O)[O-])c2)n[nH]1 | -3 | -7 | -1 | 0 | -5 | -5 | nt
Cc1ccccc1Cn1cc(COC(=O)NCC(C)C)nn1 | -1 | nt | nt | nt | 7 | 5 | nt
CCC(=O)Oc1ccc(C/C(=N\O)c2ccc(O)cc2O)o1 | 9 | 0 | 3 | 23 | 16 | 37* | 28*
CCN(C(=S)Nc1cccc(C)c1)c1ccccc1 | -4 | 3 | 11 | -1 | 2 | 24* | 0
O=C(CSc1nc2ccccc2o1)N1N=C(c2cccs2)CC1c1ccc(F)cc1 (centres undefined) | -4 | 3 | -1 | -2 | -6 | 20* | -5
Fc1ccc2nc(Nc3nc4cc5c(cc4s3)OCO5)sc2c1 | -1 | -3 | -4 | 0 | 7 | 25* | 8
Cc1ccc(S(=O)(=O)N2CCC(C(=O)NCCCN3CCOCC3)CC2)cc1C | -4 | -3 | -4 | 4 | -1 | 18* | 3
NNC(=O)c1ccc(Cn2cccn2)o1 | 0 | 11 | 3 | 3 | 4 | 21* | -4
CN(C)c1ccc(N=Cc2nc(-c3ccccc3)oc2O)cc1 | -4 | 1 | 9 | 1 | 1 | 18* | 15
